These results are taken from ChEMBL document CHEMBL2331394, “Neuroprotective effects of mercaptoethylleonurine and mercaptoethylguanidine analogs on hydrogen peroxide-induced apoptosis in human neuronal SH-SY5Y cells” (Bioorg Med Chem Lett, 2013).

Data set [1] can be described thus: Neuroprotective activity in human SH-SY5Y cells assessed as reduction of H2O2-induced apoptosis at 5 uM after 24 hrs by MTT assay relative to control. The class given is functional, cell-based. Also on record: scale not given: the % may be the effect or the level left.
The nature of data set [2]: Neuroprotective activity in human SH-SY5Y cells assessed as reduction of H2O2-induced apoptosis at 25 uM after 24 hrs by MTT assay relative to control. The class given is functional, cell-based. Also on record: scale not given: the % may be the effect or the level left.
Data set [3] can be described thus: Neuroprotective activity in human SH-SY5Y cells assessed as reduction of H2O2-induced apoptosis at 50 uM after 24 hrs by MTT assay relative to control. The class given is functional, cell-based. Also on record: scale not given: the % may be the effect or the level left.
Data set [4] is described as follows: Cytotoxicity against human SH-SY5Y cells at 5 to 100 uM by MTT assay. The class given is cell-based.
The nature of data set [5]: Neuroprotective activity in human SH-SY5Y cells assessed as reduction of H2O2-induced apoptosis at 5 mM after 24 hrs by MTT assay relative to N-acetyl-cysteine. The class given is functional, cell-based. Also on record: scale not given: the % may be the effect or the level left.
A short description of data set [6]: Neuroprotective activity in H2O2-stimulated human SH-SY5Y cells assessed as upregulation of Bax expression at 5 mM incubated for 4 hrs prior to H2O2 challenge measured after 12 hrs by Western blotting analysis. The class given is functional, cell-based. Particulars: in the assay text read “downregulation of Bax expression” for “upregulation of Bax expression”. In a few lines:
(§1)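 SH-SY5Y cells pretreated 4 h with test agent (5, 25, 50 µM) or NAC (5 mM), then exposed to 100 µM H2O2 for 12 h. Bcl-2 and Bax quantified by Western blot densitometry against GAPDH. Mean ± SEM of at least three independent experiments, each in duplicate.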

Data set [7] is described as follows: Neuroprotective activity in H2O2-stimulated human SH-SY5Y cells assessed as downregulation of Bcl2 expression at 5 mM incubated for 4 hrs prior to H2O2 challenge measured after 12 hrs by Western blotting analysis. The class given is functional, cell-based. Particulars: in the assay text read “upregulation of Bcl2 expression” for “downregulation of Bcl2 expression”. In a few lines:
as §1

In data set [8] the test system is SH-SY5Y. As to the kind of experiment: Inhibition of H2O2-induced ERK phosphorylation in human SH-SY5Y cells at 50 uM incubated for 4 hrs prior to H2O2 induction measured after 12 hrs by Western blotting analysis. The class given is cell-based. The method, boiled down: (§2)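 SH-SY5Y cells pretreated 4 h with 50 µM test agent, then stimulated with 100 µM H2O2 for the indicated periods before harvest. Phosphorylated Akt, JNK, ERK and p38 detected by Western blot, normalised to the corresponding total protein as loading control.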

Data set [9] addresses MAP kinase p38 (Homo sapiens) (UniProt O15264+Q15759+Q16539+P53778). The data set is described as follows: Inhibition of H2O2-induced p38 phosphorylation in human SH-SY5Y cells at 50 uM incubated for 4 hrs prior to H2O2 induction measured after 12 hrs by Western blotting analysis. It is filed as cell-based. The method, boiled down: as §2
In data set [10] the target is c-Jun N-terminal kinase, JNK (Homo sapiens) (UniProt P45983+P53779+P45984). As to the kind of experiment: Inhibition of H2O2-induced JNK phosphorylation in human SH-SY5Y cells at 50 uM incubated for 4 hrs prior to H2O2 induction measured after 12 hrs by Western blotting analysis. It is filed as cell-based. In a few lines:
as §2

Data set [11] deals with SH-SY5Y. As to the kind of experiment: Inhibition of H2O2-induced AKT phosphorylation in human SH-SY5Y cells at 50 uM incubated for 4 hrs prior to H2O2 induction measured after 12 hrs by Western blotting analysis. It is filed as cell-based. In a few lines: as §2
The nature of data set [12]: Neuroprotective activity in H2O2-stimulated human SH-SY5Y cells assessed as upregulation of Bax expression incubated for 4 hrs prior to H2O2 challenge measured after 12 hrs by Western blotting analysis. It is filed as functional, cell-based. Particulars: in the assay text read “downregulation of Bax expression” for “upregulation of Bax expression”. In a few lines:
as §1

Data set [13] can be described thus: Neuroprotective activity in H2O2-stimulated human SH-SY5Y cells assessed as downregulation of Bcl2 expression incubated for 4 hrs prior to H2O2 challenge measured after 12 hrs by Western blotting analysis. It is filed as functional, cell-based. Particulars: in the assay text read “upregulation of Bcl2 expression” for “downregulation of Bcl2 expression”. In a few lines:
as §1

Activity calls are given as the source filed them. The rule behind the calls is not given here.

On to `N=C(NCCS)NCCCCCO`, for which the Activity in [1] is 60%; in [2] it was 80.6%; in data set [3] it was 82.8%; in data set [4] it was “Non-toxic”; in data set [5], 76.4%.
For `CCC(O)CNC(=N)NCCS` (configuration not stated), the Activity in data set [1] was 75.8%; in data set [2], 77.1%; in data set [3] it was 71.1%; in data set [4] it was “Non-toxic”; in data set [5] it was 88.8%.
With `N=C(NCCS)NCCCO`, the Activity in [1] was 67.2%; in data set [2], 81%; in data set [3] it was 82.1%; in [4] it was “Non-toxic”; in [5] it was 76.4%.
The matching figures for `COc1cc(C(=O)OC2CCC(NC(=N)NCCS)CC2)cc(OC)c1O` (configuration not stated): 76.4%, 67.2%, 65.9%, “Non-toxic” and 88.8%.
For `CC(O)CNC(=N)NCCS` (configuration not stated), the Activity is 77.1% in data set [1]; 67.3% in data set [2]; 65.5% in data set [3]; “Non-toxic” in [4]; 88.8% in data set [5].
For `COc1cc(C(=O)OCCCCNC(=N)NCCS)cc(OC)c1OC`, the Activity in data set [1] is 32.5%; in data set [2], 49.4%; in data set [3], 49.1%; in data set [4], “Non-toxic”; in data set [5], 82.4%.
In the same order, the values of `COc1cc(C(=O)OCCCCCNC(=N)NCCS)cc(OC)c1O` are 53.9%, 59.9%, 65.9%, “Non-toxic” and 76.4%.
As to `COc1cc(C(=O)OCCCCNC(=N)NCCS)cc(OC)c1O`, the Activity is 60.7% in data set [1]; 66.4% in data set [2]; 60.4% in data set [3]; “Non-toxic” in data set [4]; 88.8% in data set [5].
Regarding `CC(=O)N[C@@H](CS)C(=O)O`, the outcome in [6] and in data set [7] was Active.
Consider `N=C(NCCS)NCCCN`, for which the inhibition entry (in the data set with SH-SY5Y [8]; in [9]) was “inactive” in each case. The inhibition entry (in data set [10]; with SH-SY5Y [11]) was “Active” throughout. The Activity entry was “Dose-dependent effect” in [12]; “Dose-dependent effect” in data set [13]; 77.3% in data set [1]; 84.3% in data set [2]; 96.5% in data set [3]; “Non-toxic” in data set [4]. In addition, the Activity in data set [5] was found to be 82.4%.
With `N=C(NCCS)NC1CCC(O)CC1` (configuration not stated), the Activity was 31.6% in data set [1]; 38.6% in data set [2]; 30.4% in [3]; “Non-toxic” in data set [4]; 82.4% in [5].
Consider `COc1ccc(C(=O)OCCCCNC(=N)NCCS)cc1`, for which the Activity was 42.4% in data set [1]; 37.5% in data set [2]; 48.6% in [3]; “Non-toxic” in data set [4]; 82.4% in data set [5].
Take `CC(CO)NC(=N)NCCS` (configuration not stated): the Activity is 59.9% in [1]; 67.2% in data set [2]; 80% in [3]; “Non-toxic” in data set [4]; 88.8% in data set [5].
With `COc1cc(C(=O)OCCCCCCNC(=N)NCCS)cc(OC)c1O`, the Activity in data set [1] is 78.5%; in data set [2] it was 80.6%; in data set [3], 73.8%; in data set [4] it was “Non-toxic”; in data set [5] it was 88.8%.
For the compound `N=C(NCCN)NCCS`, the Activity in [1] is 66.3%; in data set [2], 75.4%; in data set [3], 79.2%; in [4], “Non-toxic”; in [5] it was 76.4%.
With `COc1cc(C(=O)OCCCNC(=N)NCCS)cc(OC)c1O`, the Activity is 78.8% in [1]; 83.3% in data set [2]; 93.3% in data set [3]; “Non-toxic” in data set [4]; 76.4% in data set [5].
As to `N=C(NCCO)NCCS`, the Activity is 56.4% in data set [1]; 59.6% in data set [2]; 65.1% in data set [3]; “Non-toxic” in data set [4]; 76.4% in data set [5].
Turning to `COc1cc(OC)cc(C(=O)OCCCCNC(=N)NCCS)c1`, the Activity is 62.1% in data set [1]; 63.5% in data set [2]; 66.1% in data set [3]; “Non-toxic” in data set [4]; 88.8% in data set [5].
Consider `COc1cc(C(=O)OCCCCNC(=N)N)cc(OC)c1O`, for which the Activity is 76.7% in [1], 38.5% in data set [2], 46% in [3] and 82.4% in data set [5].
Take `N=C(NCCS)NCCCCO`: the Activity in data set [1] was 68%; in data set [2], 63.5%; in [3] it was 70.2%; in [4], “Non-toxic”; in [5], 82.4%.
As for `N=C(NCCS)NCCCCCCO`, the Activity in data set [1] was 72.4%; in data set [2] it was 55.5%; in data set [3] it was 52.9%; in [4], “Non-toxic”; in data set [5] it was 82.4%.
